From ChEMBL document CHEMBL1156833, “The discovery of MK-0674, an orally bioavailable cathepsin K inhibitor” (Bioorg Med Chem Lett, 2010)
pIC50: −log10 of the molar value.

Tested on: not listed separately
Experiment: Oral bioavailability in rat
Assay type: ADME, organism-based
Conditions: in vivo
How it was run: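 Pharmacokinetics in rats, rabbits and rhesus monkeys after oral dosing in 1% methocel vehicle. Half-life and oral bioavailability were derived from the plasma profiles.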

bioavailability | SMILES
7% | CC(C)(F)C[C@H](N[C@@H](c1ccc(-c2ccc(C3(O)CC3)cn2)cc1)C(F)(F)F)C(=O)NC1(C#N)CC1
10% | Cc1csc(-c2ccc([C@H](N[C@@H](CC(C)(C)F)C(=O)NC3(C#N)CC3)C(F)(F)F)cc2)n1

Species: Homo sapiens
Experiment: Selectivity ratio of IC50 for human cathepsin L to IC50 for humanized rabbit cathepsin K
Conditions: not given

Ratio IC50 | SMILES
1300 | CC(C)(F)C[C@H](N[C@@H](c1ccc(-c2ccc(S(C)(=O)=O)nc2)cc1)C(F)(F)F)C(=O)NC1(C#N)CC1
11000 | CC(C)(F)C[C@H](N[C@@H](c1ccc(-c2ccc(C3(O)CC3)cc2)cc1)C(F)(F)F)C(=O)NC1(C#N)CC1
15000 | CC(C)(F)C[C@H](N[C@@H](c1ccc(-c2ccc(S(C)(=O)=O)cc2)cc1)C(F)(F)F)C(=O)NC1(C#N)CC1 [ODANACATIB]
6020 | CC(C)(F)C[C@H](N[C@@H](c1ccc(-c2ccc3ncccc3c2)cc1)C(F)(F)F)C(=O)NC1(C#N)CC1
21300 | C[C@H](C(N)=O)c1ccc(-c2ccc([C@H](N[C@@H](CC(C)(C)F)C(=O)NC3(C#N)CC3)C(F)(F)F)cc2)cc1
18000 | CC(C)(F)C[C@H](N[C@@H](c1ccc(-c2ccc(C3(O)CC3)cn2)cc1)C(F)(F)F)C(=O)NC1(C#N)CC1
3700 | CC(C)(F)C[C@H](N[C@@H](c1ccc(-c2ccc(C3(C(N)=O)CC3)cn2)cc1)C(F)(F)F)C(=O)NC1(C#N)CC1
18800 | Cc1csc(-c2ccc([C@H](N[C@@H](CC(C)(C)F)C(=O)NC3(C#N)CC3)C(F)(F)F)cc2)n1

Species: Homo sapiens
Experiment: Selectivity ratio of IC50 for human cathepsin S to IC50 for humanized rabbit cathepsin K
Conditions: not given

Ratio IC50 | SMILES
28 | CC(C)(F)C[C@H](N[C@@H](c1ccc(-c2ccc(S(C)(=O)=O)nc2)cc1)C(F)(F)F)C(=O)NC1(C#N)CC1
106 | CC(C)(F)C[C@H](N[C@@H](c1ccc(-c2ccc(C3(O)CC3)cc2)cc1)C(F)(F)F)C(=O)NC1(C#N)CC1
300 | CC(C)(F)C[C@H](N[C@@H](c1ccc(-c2ccc(S(C)(=O)=O)cc2)cc1)C(F)(F)F)C(=O)NC1(C#N)CC1 [ODANACATIB]
44 | CC(C)(F)C[C@H](N[C@@H](c1ccc(-c2ccc3ncccc3c2)cc1)C(F)(F)F)C(=O)NC1(C#N)CC1
693 | C[C@H](C(N)=O)c1ccc(-c2ccc([C@H](N[C@@H](CC(C)(C)F)C(=O)NC3(C#N)CC3)C(F)(F)F)cc2)cc1
210 | CC(C)(F)C[C@H](N[C@@H](c1ccc(-c2ccc(C3(O)CC3)cn2)cc1)C(F)(F)F)C(=O)NC1(C#N)CC1
849 | CC(C)(F)C[C@H](N[C@@H](c1ccc(-c2ccc(C3(C(N)=O)CC3)cn2)cc1)C(F)(F)F)C(=O)NC1(C#N)CC1
777 | Cc1csc(-c2ccc([C@H](N[C@@H](CC(C)(C)F)C(=O)NC3(C#N)CC3)C(F)(F)F)cc2)n1

Target: Cathepsin K (Homo sapiens, UniProt P43235)
Experiment: Inhibition of humanized rabbit cathepsin K
Conditions: not given

pIC50 | SMILES
8.59 | CC(C)(F)C[C@H](N[C@@H](c1ccc(-c2ccc(S(C)(=O)=O)nc2)cc1)C(F)(F)F)C(=O)NC1(C#N)CC1
9.70 | CC(C)(F)C[C@H](N[C@@H](c1ccc(-c2ccc(C3(O)CC3)cc2)cc1)C(F)(F)F)C(=O)NC1(C#N)CC1
9.70 | CC(C)(F)C[C@H](N[C@@H](c1ccc(-c2ccc(S(C)(=O)=O)cc2)cc1)C(F)(F)F)C(=O)NC1(C#N)CC1 [ODANACATIB]
9.40 | CC(C)(F)C[C@H](N[C@@H](c1ccc(-c2ccc3ncccc3c2)cc1)C(F)(F)F)C(=O)NC1(C#N)CC1
9.70 | C[C@H](C(N)=O)c1ccc(-c2ccc([C@H](N[C@@H](CC(C)(C)F)C(=O)NC3(C#N)CC3)C(F)(F)F)cc2)cc1
9.52 | CC(C)(F)C[C@H](N[C@@H](c1ccc(-c2ccc(C3(O)CC3)cn2)cc1)C(F)(F)F)C(=O)NC1(C#N)CC1
9.30 | CC(C)(F)C[C@H](N[C@@H](c1ccc(-c2ccc(C3(C(N)=O)CC3)cn2)cc1)C(F)(F)F)C(=O)NC1(C#N)CC1
9.52 | Cc1csc(-c2ccc([C@H](N[C@@H](CC(C)(C)F)C(=O)NC3(C#N)CC3)C(F)(F)F)cc2)n1

Species: Homo sapiens
Experiment: Selectivity ratio of IC50 for human cathepsin F to IC50 for humanized rabbit cathepsin K
Conditions: not given

Ratio IC50 | SMILES
1150 | CC(C)(F)C[C@H](N[C@@H](c1ccc(-c2ccc(C3(O)CC3)cc2)cc1)C(F)(F)F)C(=O)NC1(C#N)CC1
3230 | CC(C)(F)C[C@H](N[C@@H](c1ccc(-c2ccc(S(C)(=O)=O)cc2)cc1)C(F)(F)F)C(=O)NC1(C#N)CC1 [ODANACATIB]
3590 | C[C@H](C(N)=O)c1ccc(-c2ccc([C@H](N[C@@H](CC(C)(C)F)C(=O)NC3(C#N)CC3)C(F)(F)F)cc2)cc1
2760 | CC(C)(F)C[C@H](N[C@@H](c1ccc(-c2ccc(C3(O)CC3)cn2)cc1)C(F)(F)F)C(=O)NC1(C#N)CC1
3440 | CC(C)(F)C[C@H](N[C@@H](c1ccc(-c2ccc(C3(C(N)=O)CC3)cn2)cc1)C(F)(F)F)C(=O)NC1(C#N)CC1
1980 | Cc1csc(-c2ccc([C@H](N[C@@H](CC(C)(C)F)C(=O)NC3(C#N)CC3)C(F)(F)F)cc2)n1

Species: Homo sapiens
Experiment: Selectivity ratio of IC50 for human cathepsin B to IC50 for humanized rabbit cathepsin K
Conditions: not given

Ratio IC50 | SMILES
725 | CC(C)(F)C[C@H](N[C@@H](c1ccc(-c2ccc(S(C)(=O)=O)nc2)cc1)C(F)(F)F)C(=O)NC1(C#N)CC1
1420 | CC(C)(F)C[C@H](N[C@@H](c1ccc(-c2ccc(C3(O)CC3)cc2)cc1)C(F)(F)F)C(=O)NC1(C#N)CC1
5170 | CC(C)(F)C[C@H](N[C@@H](c1ccc(-c2ccc(S(C)(=O)=O)cc2)cc1)C(F)(F)F)C(=O)NC1(C#N)CC1 [ODANACATIB]
3000 | CC(C)(F)C[C@H](N[C@@H](c1ccc(-c2ccc3ncccc3c2)cc1)C(F)(F)F)C(=O)NC1(C#N)CC1
1440 | C[C@H](C(N)=O)c1ccc(-c2ccc([C@H](N[C@@H](CC(C)(C)F)C(=O)NC3(C#N)CC3)C(F)(F)F)cc2)cc1
3640 | CC(C)(F)C[C@H](N[C@@H](c1ccc(-c2ccc(C3(O)CC3)cn2)cc1)C(F)(F)F)C(=O)NC1(C#N)CC1
3920 | CC(C)(F)C[C@H](N[C@@H](c1ccc(-c2ccc(C3(C(N)=O)CC3)cn2)cc1)C(F)(F)F)C(=O)NC1(C#N)CC1
4040 | Cc1csc(-c2ccc([C@H](N[C@@H](CC(C)(C)F)C(=O)NC3(C#N)CC3)C(F)(F)F)cc2)n1

Tested on: not listed separately
Experiment: Oral bioavailability in squirrel monkey
Assay type: ADME, organism-based
Conditions: saimiri, in vivo

bioavailability | SMILES
5% | Cc1csc(-c2ccc([C@H](N[C@@H](CC(C)(C)F)C(=O)NC3(C#N)CC3)C(F)(F)F)cc2)n1

Tested on: not listed separately
Experiment: Decrease in bone resorption assessed as corrected bone resorption measured as ratio of bone resorption IC50 x humanized rabbit cathepsin K IC50 to rabbit cathepsin K IC50 equation
Assay type: functional, tissue-based, Bone element
Conditions: not given

pIC50 | SMILES
8.10 | CC(C)(F)C[C@H](N[C@@H](c1ccc(-c2ccc(S(C)(=O)=O)nc2)cc1)C(F)(F)F)C(=O)NC1(C#N)CC1
7.89 | CC(C)(F)C[C@H](N[C@@H](c1ccc(-c2ccc(C3(O)CC3)cc2)cc1)C(F)(F)F)C(=O)NC1(C#N)CC1
8.30 | CC(C)(F)C[C@H](N[C@@H](c1ccc(-c2ccc(S(C)(=O)=O)cc2)cc1)C(F)(F)F)C(=O)NC1(C#N)CC1 [ODANACATIB]
8.10 | CC(C)(F)C[C@H](N[C@@H](c1ccc(-c2ccc3ncccc3c2)cc1)C(F)(F)F)C(=O)NC1(C#N)CC1
7.46 | C[C@H](C(N)=O)c1ccc(-c2ccc([C@H](N[C@@H](CC(C)(C)F)C(=O)NC3(C#N)CC3)C(F)(F)F)cc2)cc1
7.46 | CC(C)(F)C[C@H](N[C@@H](c1ccc(-c2ccc(C3(C(N)=O)CC3)cn2)cc1)C(F)(F)F)C(=O)NC1(C#N)CC1
7.85 | Cc1csc(-c2ccc([C@H](N[C@@H](CC(C)(C)F)C(=O)NC3(C#N)CC3)C(F)(F)F)cc2)n1
